MsrA inhibitor: inhibitors of bovine MsrA | inhibition, % at 15.5 µM | actives 0.75% (n = 360,000) | purified bovine MsrA, absorbance read-out; in the data active = inhibition above about 4.5%
TbMetRS inhib: blocks T. brucei methionyl-tRNA synthetase activity | purified T. brucei MetRS, ATP depletion, Kinase-Glo luminescence | inhibition, % at 11.9 µM | actives 0.4% (n = 360,000) | AID 624268;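 active = inhibition above a per-plate cutoff of the control wells' mean inhibition plus 3 SD, cut at about 5.5% in these data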
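assay system = parasite MetRS enzyme | timing = 15 min preincubation, 2 h reaction, all 25 °C | evaluation = percent inhibition relative to median high and low control wells | medium = HEPES buffer containing pyrophosphatase, BSA, spermine, DTT | compound = single dose, 11.9 µM final nominal, 0.9% final DMSO | detection = Kinase-Glo luminescence, ATP depletion format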
AHR act: human AHR activation; actives 2.5% (n = 320,000); AHR-responsive luciferase reporter cells, luminescence; activation, % at 5 µM; P35869; in the data active = activation above about 47%
Target sequence (P35869 whole entry, looked up): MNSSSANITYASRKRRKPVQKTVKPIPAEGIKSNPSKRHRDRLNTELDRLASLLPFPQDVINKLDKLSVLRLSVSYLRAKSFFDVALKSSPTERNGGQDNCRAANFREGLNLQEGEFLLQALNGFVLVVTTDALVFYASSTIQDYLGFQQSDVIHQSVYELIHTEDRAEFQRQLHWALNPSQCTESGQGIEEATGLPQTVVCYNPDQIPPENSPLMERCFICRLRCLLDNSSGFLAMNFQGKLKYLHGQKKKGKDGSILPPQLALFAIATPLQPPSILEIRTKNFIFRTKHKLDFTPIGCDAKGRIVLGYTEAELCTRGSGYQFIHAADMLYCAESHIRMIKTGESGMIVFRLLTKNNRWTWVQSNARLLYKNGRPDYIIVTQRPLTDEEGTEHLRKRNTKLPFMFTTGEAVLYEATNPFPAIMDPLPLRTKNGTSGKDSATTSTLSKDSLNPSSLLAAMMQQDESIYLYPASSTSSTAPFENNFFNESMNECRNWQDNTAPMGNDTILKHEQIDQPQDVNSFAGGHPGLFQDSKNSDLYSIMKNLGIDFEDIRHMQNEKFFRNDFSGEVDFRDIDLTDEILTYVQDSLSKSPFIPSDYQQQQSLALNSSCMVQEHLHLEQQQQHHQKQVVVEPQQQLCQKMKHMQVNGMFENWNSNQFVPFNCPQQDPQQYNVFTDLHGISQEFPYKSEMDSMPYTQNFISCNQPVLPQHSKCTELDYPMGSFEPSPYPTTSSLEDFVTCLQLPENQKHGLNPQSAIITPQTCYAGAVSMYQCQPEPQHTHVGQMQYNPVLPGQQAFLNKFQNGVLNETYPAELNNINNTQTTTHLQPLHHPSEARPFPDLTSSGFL
AI-2 QS mod: modulators of Vibrio harveyi AI-2 quorum sensing system | Vibrio harveyi JMH597 AI-2 luminescence/OD600 ratio, 9 h; hits give low values; strain lacks LuxN and CqsS sensors; 0 = neutral-control median | activity change, % at 7.5 µM | actives 0.4% (n = 300,000); in the data active = activity change below about -75%, passing the limit was not always enough;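 also: luminescence divided by OD600 gain over 9 h not by final OD600 alone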
m5-HT2A agonist: agonists of mouse serotonin 5-HT2A receptor (HTR2A); P35363; CHO-K1 mHTR2A beta-arrestin complementation, luminescence; percent of 30 µM serotonin response; activation, % at 7.6 µM; actives 0.66% (n = 360,000);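 active = activation above a run cutoff, the mean activation of all tested compounds plus 3 SD, cut at about 14% in these data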
bovine MsrA act: activates bovine MsrA enzyme; purified bovine MsrA, absorbance read-out; activation, % at 10.6 µM; actives 0.3% (n = 360,000); AID 602163; in the data active = activation above about 7.5%
AHR act confirm: confirmation of human aryl hydrocarbon receptor activators | shares compounds with AHR act | human cells, AHR-responsive luciferase reporter, luminescence | activation, % at 9 µM | actives 87% (n = 2,300); in the data active = activation above about 49%;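 also: HepG2 hepatoma cells carrying a DRE-driven firefly luciferase reporter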
PXR counter: counter-screen for AHR activators: human PXR activators. shares compounds with AHR act. cell-based PXR reporter, luciferase luminescence. activation, % at 11.6 µM. actives 88% (n = 2,300). AID 434939; in the data active = activation above about 11%;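 also: human hepatoma DPX-2 cells expressing full-length human PXR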
Of the large screens only hits and unclear results are named; the others gave an inactive call (follow-up assays come after a bar, where shown). Only some compounds are listed: those with a hit (about 4.4% of all), similar ones and a draw of the others.

Cc1ccc2nc(Nc3nc(C)cc(C(F)(F)F)n3)nc(C)c2c1	AHR act 98 | AHR act confirm 95 | PXR counter 131
CCC/C=C/c1ccc(CN2C(C)C(=O)N(Cc3cn(CC4CCCCC4)nn3)CCS2(=O)=O)cc1 (stereo not drawn)	none (no result: AHR act, AI-2 QS mod)
CCC(=O)NN1CCc2cc3ccc(C)cc3nc21	none
CCN(C(=O)c1cc2c(=O)n3cccc(C)c3nc2s1)C1CCCCC1	none
COc1ccc(C2c3c(-c4ccccc4O)n[nH]c3C(=O)N2Cc2ccco2)cc1OC (stereo not drawn)	none
Cc1cc(C)cc(NC(=S)Nc2cccc3cnccc23)c1	none (no result: AHR act, AI-2 QS mod)
COC(=O)c1ccc(C2NC(=O)c3c(sc(C)c3C)N2)cc1 (stereo not drawn)	none
Cc1ccc[n+](CC(=O)c2ccc(Br)cc2)c1C	AHR act 83 | AHR act confirm 47
CC(C)NC(=O)N(C)C[C@@H]1OCc2cn(nn2)CCCC(=O)N([C@@H](C)CO)C[C@H]1C	none (no result: TbMetRS inhib, AHR act, AI-2 QS mod, m5-HT2A agonist, bovine MsrA act)
N#Cc1ccc2c(=O)n(-c3ccccc3)sc2c1	none (no result: AHR act, AI-2 QS mod)
Cc1ccc(-n2nc3ccc(N)cc3n2)cc1	AHR act 88.4 | AHR act confirm 76.0 | PXR counter inactive
CCc1cccc(NS(=O)(=O)c2c(C)nc3sc(CC)nn3c2=O)c1	none (no result: AI-2 QS mod)
Oc1c(C(c2ccccc2)N2CCc3ccccc3C2)sc2ncnn12 (stereo not drawn)	AHR act 89 | AHR act confirm 86 | PXR counter 40
CC(C)CC(C(=O)OCC(=O)c1c(N)n(C)c(=O)n(C)c1=O)N1C(=O)c2ccccc2C1=O (stereo not drawn)	none
Cn1cc(C(=O)N/N=C/C(Br)=C\c2ccccc2)ccc1=O	MsrA inhibitor 5.4, AHR act 112 | AHR act confirm 77 | PXR counter 11
CCOC(=O)c1c(NCc2ccc3c(c2)OCO3)c2ccccc2[nH]c1=O	AHR act 109 (no result: AI-2 QS mod) | AHR act confirm 74 | PXR counter 156
Nc1cc(-c2ccc(Br)cc2)[nH]n1	AHR act 84.2 | AHR act confirm 131.7 | PXR counter 10.8
COc1ccc2sc(-c3ccc(SC)cc3)c(C#CCO)c2c1	AHR act 85 (no result: AI-2 QS mod) | AHR act confirm 90 | PXR counter 34
Cc1nnsc1C(=O)Nc1ccc(Cl)cc1	AHR act 105.5 | AHR act confirm 63.7 | PXR counter 25.6
O=c1c2ccccc2nc(/C=C/c2cccc([N+](=O)[O-])c2)n1CCO	AHR act 106 | AHR act confirm 69 | PXR counter 21
O=c1c2[nH]c3ccccc3c2ncn1Cc1ccncc1	none
O=S(=O)(CCN1CCN(c2ccccc2O)CC1)c1cc(Cl)ccc1Cl	none (no result: AHR act, AI-2 QS mod)
CC(=O)C(Cc1ccccc1)NC(=O)COC(=O)c1cc(S(=O)(=O)N2CCOCC2)ccc1F (stereo not drawn)	none (no result: AHR act, AI-2 QS mod)
NC(=O)c1c(NC(=O)c2ccccc2F)sc2c1CCCC2	AHR act 204.8 | AHR act confirm 104.3 | PXR counter 28.0
O=[N+]([O-])c1ccc(NN=Cc2cccc([N+](=O)[O-])c2)cc1	none (no result: AHR act, AI-2 QS mod)
c1ccc2c(N3CCOCC3)nc(-c3ccncc3)nc2c1	none
O=C(CC1OC(=O)c2ccccc21)Nc1cc(Cl)ccc1N1CCOCC1 (stereo not drawn)	none (no result: AI-2 QS mod)
Oc1ccccc1C=Nc1cccc2ccccc12	none
c1ccc(-c2cc3cc4c(cc3cn2)OCO4)cc1	AHR act 122.9 (no result: AI-2 QS mod) | AHR act confirm 67.4 | PXR counter 90.4
CN(CC(=O)Nc1c(Cl)cccc1Cl)C(=O)C1=COCCO1	none
O=C(O)C1=CC2C=C(Cl)C=CC2OC1=O (stereo not drawn)	none (no result: AHR act, AI-2 QS mod)
COc1cc2sc(-c3ccc(S(C)(=O)=O)cc3)c(-c3ccc4c(c3)OCO4)c2cc1OC	none (no result: AI-2 QS mod)
CC(C)N(C(=O)CSc1n[nH]c(=O)n1CCc1ccccc1)C(C)C	none
Cc1[nH]c2ccccc2c1N=Nc1cc(C(=O)O)cc(C(=O)O)c1	none
COc1cccc2[nH]c3c(N4CC(C)CC(C)C4)ncnc3c12 (stereo not drawn)	none (no result: MsrA inhibitor, TbMetRS inhib, AHR act, m5-HT2A agonist, bovine MsrA act)
CC(C)CNC(=S)N(CCCO)Cc1cc2cc3c(cc2[nH]c1=O)OCO3	AHR act 91.7 (no result: AI-2 QS mod) | AHR act confirm 100.2 | PXR counter 19.1
Cc1ocnc1C(=O)Nc1ccc(Cl)cc1	AHR act 103.8 | AHR act confirm 66.1 | PXR counter 25.1
COc1ccc(-c2ccc3c(c2)[C@@H]2C[C@H](N(C)C(=O)Nc4ccccc4)[C@H]([C@H](C)O)C(=O)N2CC3)cc1	none (no result: AHR act, AI-2 QS mod)
CCc1ccc(/C(C)=N/NC(=O)c2c[nH]c3ccccc23)s1	AHR act 141 | AHR act confirm 115 | PXR counter 59
COc1cc(NC(=O)c2cc3ccccc3o2)c(OC)cc1Br	none
C(=C\c1nc(N2CCCC2)c2ccccc2n1)/c1ccccc1	AHR act 162 | AHR act confirm 145 | PXR counter 45
O=C(Nc1ccccc1C(=O)N/N=C/c1ccco1)c1ccc(Cl)cc1	AHR act 87 | AHR act confirm 94 | PXR counter 30
CCn1nc(NC(=O)C(C)(C)C)c2cc3cccc(C)c3nc21	AHR act 84.5 | AHR act confirm 88.8 | PXR counter 138.9
COc1cccc(C(NC(C)=O)c2ccc3cccnc3c2O)c1 (stereo not drawn)	none (no result: AI-2 QS mod)
Cc1cc(C)c2[nH]c(=S)cc(C)c2c1	none
Cc1cccc(C=NNc2cc(C)c3cccc(C)c3n2)n1	none (no result: TbMetRS inhib, AHR act, AI-2 QS mod, m5-HT2A agonist, bovine MsrA act)
COc1ccc(-c2nc(C#N)c(NCCc3ccccc3)o2)cc1	none
C=CCNc1nc(N2CCCC2)nc2ccccc12	AHR act 83.8 | AHR act confirm inactive | PXR counter 11.7
CN(C(=O)c1ccc2c(c1)CCN2S(C)(=O)=O)c1ccccc1	none
Cc1nn(-c2ccccc2)nc1C(=O)NN	none
Nc1ccccc1Nc1nc2ccccc2[nH]1	AHR act 95.3 | AHR act confirm inactive | PXR counter inactive
CCC(C)C(=O)Nc1nnc(-c2cccs2)s1 (stereo not drawn)	AHR act 84 (no result: AI-2 QS mod) | AHR act confirm 81 | PXR counter 48
Cc1ccc(/C=N/Nc2nc3ccccc3[nH]2)s1	AHR act 109 | AHR act confirm 143 | PXR counter 30
O=C(CSc1cccc[n+]1[O-])Nc1cc2c(cc1Cl)C(=O)c1ccccc1C2=O	AHR act 121 | AHR act confirm 135 | PXR counter 54
CC(=O)c1c(C)[nH]c(C(=O)Nc2cccc(C)n2)c1C	none
O=C(CCl)Nc1cccc(-c2cnc3ccccc3n2)c1	AHR act 117.8 | AHR act confirm inactive | PXR counter inactive
O=C(CN1C2=NCCN2c2ccccc21)c1ccc(Br)s1	AHR act 94 | AHR act confirm 81 | PXR counter 14

From PubChem BioAssay
